Laboratory results reported in ChEMBL document CHEMBL4613292, “5,6-Dihydroxypyrimidine Scaffold to Target HIV-1 Nucleocapsid Protein” (ACS Med Chem Lett, 2020).
Calls of active or inactive are those of the source. The rule behind the calls is not given here.

Experiments:
[1] = (§1) Selectivity index, ratio of CC50 for human HeLa cells assessed as reduction in cell viability to EC50 for wild-type HIV1 NL4-3 infected in human TZM-bl cells infected with supernatants from virus-infected human MT2 cells treated with compound for 48 to 72 hrs assessed as reduction in viral replication after 2 days by bright Glo-luciferase reporter gene assay based BiCycle assay; format: toxicity; details: read-out: Ratio CC50/EC50
In short: (§2)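 Selectivity index is CC50 from the respective cytotoxicity assay (HeLa or PBMC) divided by EC50 from the two-round MT-2/TZM-bl NL4-3 assay.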

[2] = Selectivity index, ratio of CC50 for human PBMC cells stimulated with phytohemagglutinin and interleukin-2 assessed as reduction in cell viability measured after 7 days by MTS assay to EC50 for wild-type HIV1 NL4-3 infected in human TZM-bl cells infected with supernatants from virus-infected human MT2 cells treated with compound for 48 to 72 hrs assessed as reduction in viral replication after 2 days by bright Glo-luciferase reporter gene assay based BiCycle assay; format: toxicity; details: read-out: Ratio CC50/EC50; in short: as §2
[3] = Cytotoxicity against phytohemagglutinin and interleukin-2-stimulated human PBMC cells assessed as reduction in cell viability measured after 7 days by MTS assay; format: cell-based
[4] = Cytotoxicity against human HeLa cells assessed as reduction in cell viability; format: cell-based
[5] = target: Human immunodeficiency virus type 1 integrase (Human immunodeficiency virus 1) (UniProt Q7ZJM1); assay: Inhibition of wild type recombinant HIV1 His6-tagged integrase expressed in Escherichia coli BL21 using 18 nucleotide 3'-biotin labeled DNA acceptor as substrate upto 10 uM preincubated for 1 hr followed by substrate addition and further incubated for 90 mins in presence of recombinant LEDGF/p75 by HTRF assay
Chain of Human immunodeficiency virus type 1 integrase (Human immunodeficiency virus 1) (Q7ZJM1 as listed by the source): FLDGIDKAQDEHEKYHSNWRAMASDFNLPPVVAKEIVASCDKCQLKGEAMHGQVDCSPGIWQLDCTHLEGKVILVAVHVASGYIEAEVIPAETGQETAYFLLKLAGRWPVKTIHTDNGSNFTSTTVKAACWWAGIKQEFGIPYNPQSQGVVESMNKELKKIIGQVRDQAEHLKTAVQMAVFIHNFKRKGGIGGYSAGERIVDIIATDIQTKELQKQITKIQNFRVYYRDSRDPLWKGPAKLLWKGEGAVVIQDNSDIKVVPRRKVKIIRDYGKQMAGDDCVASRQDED

[6] = test system: Human immunodeficiency virus 1; assay: as §1, with “Antiviral activity against” for “Selectivity index, ratio of CC50 for human HeLa cells assessed as reduction in cell viability to EC50 for”; format: functional, organism-based; details: Human immunodeficiency virus 1, NL4-3, TZM
In short: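 Two-round cell assay over the full replication cycle: MT-2 T cells are infected with wild-type reference strain NL4-3 in the first round, and reporter TZM-bl cells are infected in the second round. Values are given as mean ± deviation.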

[7] = (§3) Inhibition of HIV1 Nucleocapsid protein (11 to 55 residues) assessed as reduction in NC-induced cTAR DNA destabilization by measuring intrinsic fluorescence using Alexa488-5'-cTAR-3'-Dabcyl oligonucleotide as substrate at 20 degree C incubated for 15 mins by fluorescence assay; parameters: species or system Human immunodeficiency virus 1
In short: (§4)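 Fluorescence NC-inhibition assay following destabilisation of cTAR DNA, the complement of the HIV-1 transactivation response element, dual-labelled with Alexa488 dye and Dabcyl quencher. NC protein at 1 μM, so the lowest measurable IC50 is 0.5 μM.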

[8] = Half life in mouse plasma at 3 uM by LC-MS/MS analysis; format: ADME, cell-free
Cytochrome P450 3A4 = Cytochrome P450 3A4 (Homo sapiens, UniProt P08684); assay: Inhibition of human microsomal CYP3A4 expressed in baculovirus infected insect cells using luciferin-IPA as substrate preincubated with enzyme/substrate mixture for 30 mins followed by further incubation with NADPH for 30 mins by CYP450 luciferase Glo assay; format: ADME
Chain of Cytochrome P450 3A4 (P08684 whole entry): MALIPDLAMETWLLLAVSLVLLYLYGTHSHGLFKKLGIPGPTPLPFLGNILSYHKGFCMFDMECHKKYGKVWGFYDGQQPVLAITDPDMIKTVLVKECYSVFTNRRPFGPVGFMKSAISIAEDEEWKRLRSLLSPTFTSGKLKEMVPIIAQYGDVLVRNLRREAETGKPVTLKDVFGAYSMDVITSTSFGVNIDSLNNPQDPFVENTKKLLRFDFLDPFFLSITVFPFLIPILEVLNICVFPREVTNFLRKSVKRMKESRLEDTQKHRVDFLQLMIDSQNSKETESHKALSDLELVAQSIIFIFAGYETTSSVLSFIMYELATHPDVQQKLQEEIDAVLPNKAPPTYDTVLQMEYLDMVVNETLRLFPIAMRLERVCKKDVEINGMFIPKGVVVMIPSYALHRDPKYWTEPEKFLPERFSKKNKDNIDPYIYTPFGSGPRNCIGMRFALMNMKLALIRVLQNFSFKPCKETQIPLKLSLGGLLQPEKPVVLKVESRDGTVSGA

Cytochrome P450 2D6 = Cytochrome P450 2D6 (Homo sapiens, UniProt P10635); assay: Inhibition of human microsomal CYP2D6 expressed in baculovirus infected insect cells using luciferin-ME as substrate preincubated with enzyme/substrate mixture for 30 mins followed by further incubation with NADPH for 30 mins by CYP450 luciferase Glo assay; format: ADME
Chain of Cytochrome P450 2D6 (P10635 whole entry): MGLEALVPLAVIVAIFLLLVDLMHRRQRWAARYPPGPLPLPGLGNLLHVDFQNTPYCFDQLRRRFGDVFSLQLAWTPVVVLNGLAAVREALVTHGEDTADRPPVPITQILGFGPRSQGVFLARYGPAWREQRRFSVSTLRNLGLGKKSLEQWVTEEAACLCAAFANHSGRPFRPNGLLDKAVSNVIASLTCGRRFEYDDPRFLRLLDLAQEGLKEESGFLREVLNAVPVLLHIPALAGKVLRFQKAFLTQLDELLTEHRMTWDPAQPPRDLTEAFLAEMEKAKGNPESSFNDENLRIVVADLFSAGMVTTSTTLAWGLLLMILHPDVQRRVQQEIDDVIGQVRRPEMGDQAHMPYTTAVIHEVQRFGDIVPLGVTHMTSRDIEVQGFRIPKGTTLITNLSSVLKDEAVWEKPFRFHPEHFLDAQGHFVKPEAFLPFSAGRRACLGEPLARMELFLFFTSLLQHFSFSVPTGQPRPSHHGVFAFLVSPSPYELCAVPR

Cytochrome P450 1A2 = target: T1, Cytochrome P450 1A2 (Homo sapiens, UniProt P05177); assay: Inhibition of human microsomal CYP1A2 expressed in baculovirus infected insect cells using luciferin-1A2 as substrate preincubated with enzyme-substrate mixture for 30 mins followed by further incubation with NADPH for 30 mins by CYP450 luciferase Glo assay; format: ADME
T1 sequence (P05177 whole entry): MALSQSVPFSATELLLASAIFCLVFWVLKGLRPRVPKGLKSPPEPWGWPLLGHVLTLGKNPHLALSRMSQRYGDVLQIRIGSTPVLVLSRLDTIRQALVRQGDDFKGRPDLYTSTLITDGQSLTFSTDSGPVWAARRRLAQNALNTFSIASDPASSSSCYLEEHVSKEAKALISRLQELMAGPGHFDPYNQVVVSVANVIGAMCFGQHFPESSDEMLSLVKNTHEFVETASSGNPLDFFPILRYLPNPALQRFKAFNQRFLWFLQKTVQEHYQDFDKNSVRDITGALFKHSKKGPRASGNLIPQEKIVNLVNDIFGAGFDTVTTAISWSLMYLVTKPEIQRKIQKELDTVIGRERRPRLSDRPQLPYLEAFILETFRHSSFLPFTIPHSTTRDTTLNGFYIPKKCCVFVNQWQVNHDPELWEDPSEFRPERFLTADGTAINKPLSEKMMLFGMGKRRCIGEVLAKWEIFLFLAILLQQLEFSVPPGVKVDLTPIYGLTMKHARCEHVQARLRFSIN

[9] = Half life in human plasma at 3 uM by LC-MS/MS analysis; format: ADME, cell-free
[10] = target: Voltage-gated inwardly rectifying potassium channel KCNH2 (Homo sapiens, UniProt Q12809); assay: Displacement of Tracer Red from human ERG measured after 4 hrs by fluorescence polarization assay
Chain of Voltage-gated inwardly rectifying potassium channel KCNH2 (Q12809 whole entry): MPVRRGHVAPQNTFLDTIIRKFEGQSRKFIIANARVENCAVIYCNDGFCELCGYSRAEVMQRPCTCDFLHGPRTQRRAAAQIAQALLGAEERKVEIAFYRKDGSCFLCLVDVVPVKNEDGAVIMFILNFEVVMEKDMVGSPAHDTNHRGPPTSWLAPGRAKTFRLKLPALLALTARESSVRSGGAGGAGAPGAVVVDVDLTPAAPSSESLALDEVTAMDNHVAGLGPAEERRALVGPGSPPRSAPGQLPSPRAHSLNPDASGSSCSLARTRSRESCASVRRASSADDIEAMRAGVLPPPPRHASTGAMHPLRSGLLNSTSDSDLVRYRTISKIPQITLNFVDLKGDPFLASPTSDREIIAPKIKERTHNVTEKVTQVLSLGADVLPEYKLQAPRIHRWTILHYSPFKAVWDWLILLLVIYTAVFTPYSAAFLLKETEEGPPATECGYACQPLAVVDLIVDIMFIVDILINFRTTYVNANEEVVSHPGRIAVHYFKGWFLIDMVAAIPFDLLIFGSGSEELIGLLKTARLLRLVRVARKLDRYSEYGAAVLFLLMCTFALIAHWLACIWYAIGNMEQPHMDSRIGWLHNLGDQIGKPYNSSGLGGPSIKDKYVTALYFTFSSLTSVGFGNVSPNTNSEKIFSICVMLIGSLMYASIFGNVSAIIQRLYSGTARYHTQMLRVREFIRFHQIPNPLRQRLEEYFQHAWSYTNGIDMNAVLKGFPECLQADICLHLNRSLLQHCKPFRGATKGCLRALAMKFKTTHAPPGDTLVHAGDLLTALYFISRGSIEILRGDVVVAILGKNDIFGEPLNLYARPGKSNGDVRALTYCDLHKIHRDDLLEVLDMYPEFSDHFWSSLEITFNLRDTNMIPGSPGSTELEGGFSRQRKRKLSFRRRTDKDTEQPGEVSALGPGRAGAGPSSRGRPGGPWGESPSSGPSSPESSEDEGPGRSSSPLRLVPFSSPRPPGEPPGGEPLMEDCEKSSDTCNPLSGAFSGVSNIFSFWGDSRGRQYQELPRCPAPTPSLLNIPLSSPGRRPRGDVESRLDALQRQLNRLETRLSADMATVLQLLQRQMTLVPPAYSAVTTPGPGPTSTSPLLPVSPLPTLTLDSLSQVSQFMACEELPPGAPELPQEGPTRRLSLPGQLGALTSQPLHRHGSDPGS

[11] = Half life in mouse hepatocytes at 3 uM by LC-MS/MS analysis; format: ADME, cell-based, Hepatocyte
[12] = Half life in human hepatocytes at 3 uM by LC-MS/MS analysis; format: ADME, cell-based, Hepatocyte
[13] = test system: Human immunodeficiency virus 1; assay: as §3, with “Ratio” for “Inhibition”, “of IC50 for NRTI-resistant HIV1 7401 Nucleocapsid protein (11 to 55 residues) using Alexa488-5'-cTAR-3'-Dabcyl oligonucleotide as substrate to IC50 for” for “of”
[14] = test system: Human immunodeficiency virus 1; assay: Antiviral activity against NRTI-resistant HIV1 7401; format: functional, organism-based; details: Human immunodeficiency virus 1, 7401
[15] = test system: Human immunodeficiency virus 1; assay: as §3, with “Ratio” for “Inhibition”, “of IC50 for NNRTI-resistant HIV1 12231 Nucleocapsid protein (11 to 55 residues) using Alexa488-5'-cTAR-3'-Dabcyl oligonucleotide as substrate to IC50 for” for “of”
[16] = test system: Human immunodeficiency virus 1; assay: as §3, with “Ratio” for “Inhibition”, “of IC50 for INI-resistant HIV1 11845 Nucleocapsid protein (11 to 55 residues) using Alexa488-5'-cTAR-3'-Dabcyl oligonucleotide as substrate to IC50 for” for “of”
[17] = Clearance in C57BL/6 mouse at 2 mg/kg, iv or 5 mg/kg, po administered as single dose measured up to 24 hrs by LC-MS/MS analysis; format: ADME, organism-based; details: in vivo
[18] = Oral bioavailability in C57BL/6 mouse at 5 mg/kg administered as single dose measured up to 24 hrs by LC-MS/MS analysis; format: ADME, organism-based; details: in vivo
In short: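 C57BL/6 mice were dosed 5 mg/kg orally, with a 2 mg/kg iv reference arm. Plasma was sampled at eight time points up to 24 h.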

[19] = Volume of distribution at steady state in C57BL/6 mouse at 2 mg/kg, iv or 5 mg/kg, po administered as single dose measured up to 24 hrs by LC-MS/MS analysis; format: ADME, organism-based; details: in vivo, read-out: Vdss
[20] = Half life in C57BL/6 mouse at 2 mg/kg, iv or 5 mg/kg, po administered as single dose measured up to 24 hrs by LC-MS/MS analysis; format: ADME, organism-based; details: in vivo
[21] = test system: Human immunodeficiency virus 1; assay: Antiviral activity against INI-resistant HIV1 11845; format: functional, organism-based; details: Human immunodeficiency virus 1, 11845
[22] = test system: Human immunodeficiency virus 1; assay: Antiviral activity against PI-resistant HIV1 11808; format: functional, organism-based; details: Human immunodeficiency virus 1, 11808
[23] = test system: Human immunodeficiency virus 1; assay: Antiviral activity against NNRTI-resistant HIV1 12231; format: functional, organism-based; details: Human immunodeficiency virus 1, 12231
[24] = test system: Human immunodeficiency virus 1; assay: as §3, with “Ratio” for “Inhibition”, “of IC50 for PI-resistant HIV1 11808 Nucleocapsid protein (11 to 55 residues) using Alexa488-5'-cTAR-3'-Dabcyl oligonucleotide as substrate to IC50 for” for “of”
[25] = test system: Human immunodeficiency virus 1; assay: as §3; in short: as §4

## O=C(NCC1CCCCC1)c1nc(-c2ccccn2)nc(O)c1O
[1]
  selectivity ratio: 3
[2]
  selectivity ratio at 7 days: 2
[3]
  CC50 at 168 h: 2.6 µM
[4]
  CC50: 3.6 µM
[5]
  inhibition: inactive
[6]
  EC50: 1.2 µM
[7]; read-out: IC50
  IC50: 167 µM

## CN(CC1CCCCC1)C(=O)c1nc(-c2ccccn2)nc(O)c1O
[7]
  IC50: Not Active

## C[C@@H](NC(=O)c1nc(-c2cc(C(F)(F)F)ccn2)nc(O)c1O)C1CCCCC1
[1]
  selectivity ratio: 15
[8]
  half-life at 3 µM: > 1 h
[2]
  selectivity ratio at 7 days: 3
[3]
  CC50 at 168 h: 1.1 µM
Cytochrome P450 3A4
  IC50: > 30 µM
[4]
  CC50: 6 µM
Cytochrome P450 2D6
  IC50: > 30 µM
Cytochrome P450 1A2
  IC50: > 30 µM
[6]
  EC50: 0.4 µM
[9]
  half-life at 3 µM: > 1 h
[10]
  IC50: > 30 µM
[11]
  half-life at 3 µM: 2.4 h
[7]; read-out: IC50
  IC50: 12 µM
[12]
  half-life at 3 µM: > 4 h

## O=C(NCC1CCCCC1)c1nc(CCc2ccccc2)nc(O)c1O
[7]
  IC50: Not Active

## O=C(NCc1ccccc1)c1nc(-c2ccccn2)nc(O)c1O
[7]
  IC50: Not Active

## C[C@@H](NC(=O)c1nc(-c2nccc3ccccc23)nc(O)c1O)C1CCCCC1
[1]
  selectivity ratio: 21
[8]
  half-life at 3 µM: 3.7 h
[13]
  Ratio IC50: 1.3
[14]
  EC50: 0.13 µM
[2]
  selectivity ratio at 7 days: 50
[15]
  Ratio IC50: 2
[3]
  CC50 at 168 h: 5 µM
Cytochrome P450 3A4
  IC50: > 30 µM
[4]
  CC50: 2.1 µM
[16]
  Ratio IC50: 0.9
Cytochrome P450 2D6
  IC50: > 30 µM
[17]
  clearance: 30.2 mL/min/kg
[5]
  inhibition: inactive
[18]
  bioavailability: 26%
Cytochrome P450 1A2
  IC50: > 30 µM
[6]
  EC50: 0.1 µM
[19]
  Vd: 0.8 L/kg
[20]
  half-life: 1.1 h
[10]
  IC50: > 30 µM
[11]
  half-life at 3 µM: 1.7 h
[7]; read-out: IC50
  IC50: 4 µM
[12]
  half-life at 3 µM: 2.6 h
[21]
  EC50: 0.09 µM
[22]
  EC50: 0.16 µM
[23]
  EC50: 0.21 µM
[24]
  Ratio IC50: 1.6

## Cc1cccnc1-c1nc(O)c(O)c(C(=O)N[C@H](C)C2CCCCC2)n1
[7]; read-out: IC50
  IC50: 21 µM

## C[C@@H](NC(=O)c1nc(-c2ccc(C(F)(F)F)cn2)nc(O)c1O)C1CCCCC1
[7]; read-out: IC50
  IC50: 23 µM

## Cc1ccc(-c2nc(O)c(O)c(C(=O)N[C@H](C)C3CCCCC3)n2)nc1
[25]
  IC40: 20 µM

## Cc1cccc(-c2nc(O)c(O)c(C(=O)N[C@H](C)C3CCCCC3)n2)n1
[7]; read-out: IC50
  IC50: 20 µM

## CC(c1ccccc1)c1nc(O)c(O)c(C(=O)NCC2CCCCC2)n1 (stereo not drawn)
[7]
  IC50: Not Active

## CC(Cc1nc(-c2ccc(O)c(O)c2)cs1)n1cc(Cl)cn1 (stereo not drawn)
[7]; read-out: IC50
  IC50: 110 µM

## C[C@H](NC(=O)c1nc(-c2ccccn2)nc(O)c1O)C1CCCCC1
[1]
  selectivity ratio: 3
[2]
  selectivity ratio at 7 days: 12
[3]
  CC50 at 168 h: 2.4 µM
[4]
  CC50: 0.6 µM
[6]
  EC50: 0.2 µM
[7]; read-out: IC50
  IC50: 47 µM

## O=C(NCC1CCCCC1)c1nc(-c2ccccc2)nc(O)c1O
[7]
  IC50: Not Active
